{"data": "Measurements collected from several papers", "target": "Ephrin type-B receptor 3 (EPHB3, Homo sapiens, UniProt P54753)", "Residues used in one study (P54753 34-998)": "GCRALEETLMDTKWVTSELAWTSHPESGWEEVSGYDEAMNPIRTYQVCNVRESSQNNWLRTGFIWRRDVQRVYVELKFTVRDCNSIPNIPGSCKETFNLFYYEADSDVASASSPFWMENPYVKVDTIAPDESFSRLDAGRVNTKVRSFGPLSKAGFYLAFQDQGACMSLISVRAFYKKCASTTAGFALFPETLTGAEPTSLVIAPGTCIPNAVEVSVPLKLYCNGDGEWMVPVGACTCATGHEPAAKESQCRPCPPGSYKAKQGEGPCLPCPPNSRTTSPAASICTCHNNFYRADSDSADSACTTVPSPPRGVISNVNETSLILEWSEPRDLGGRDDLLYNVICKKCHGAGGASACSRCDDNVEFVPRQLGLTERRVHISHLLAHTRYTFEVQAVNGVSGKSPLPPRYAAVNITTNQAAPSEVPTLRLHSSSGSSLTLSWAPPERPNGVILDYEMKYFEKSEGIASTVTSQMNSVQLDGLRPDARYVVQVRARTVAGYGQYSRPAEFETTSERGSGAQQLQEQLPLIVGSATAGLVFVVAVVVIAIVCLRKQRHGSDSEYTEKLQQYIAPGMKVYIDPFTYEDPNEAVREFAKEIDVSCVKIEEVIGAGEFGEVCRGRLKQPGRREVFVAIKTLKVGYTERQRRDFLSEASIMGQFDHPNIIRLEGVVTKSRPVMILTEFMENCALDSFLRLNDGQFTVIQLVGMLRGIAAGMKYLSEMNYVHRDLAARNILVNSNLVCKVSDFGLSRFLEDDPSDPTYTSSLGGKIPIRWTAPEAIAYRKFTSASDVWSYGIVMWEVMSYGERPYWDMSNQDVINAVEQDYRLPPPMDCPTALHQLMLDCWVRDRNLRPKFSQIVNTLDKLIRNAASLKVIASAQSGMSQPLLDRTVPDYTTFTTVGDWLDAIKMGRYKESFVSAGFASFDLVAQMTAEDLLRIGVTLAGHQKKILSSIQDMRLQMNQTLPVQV"}
{"Compound": "CN(CCCC(F)(F)F)c1nccc(-c2cnn3ncccc23)n1", "test": "binding", "setting": "1 µM", "remaining binding [%]": 87}
{"Compound": "Cc1cnc(Nc2ccc(C(=O)N3CCC(N4CCCC4)CC3)cc2)nc1-c1cc2ccccc2s1", "test": "binding, competition with immobilised ligand", "setting": "1 µM", "remaining binding [%]": 77}
{"Compound": "N[C@@H]1CCN(c2nccc(-c3cnn4ncccc34)n2)C1", "test": "binding", "setting": "1 µM", "remaining binding [%]": 100}
{"Compound": "Cc1c(C(=O)O)cc(-c2ccc(C3CCNCC3)cc2)c2ccc(-c3ccc(C(F)(F)F)cc3)cc12", "test": "cell-free assay, competition with immobilised ligand", "setting": "1 µM", "remaining binding [%]": 100}
{"Compound": "O=C(Nc1c[nH]nc1C(=O)NC1CCNCC1)c1cc(F)cc(F)c1", "test": "binding, competition with immobilised ligand", "setting": "1 µM", "remaining binding [%]": 100}
{"Compound": "CN(C)c1nccc(-c2cnc3ncccn23)n1", "test": "binding", "setting": "1 µM", "remaining binding [%]": 91}
{"Compound": "Nc1ncc2c(n1)-c1c([nH]c3ccc(C#CC4CC4)cc13)CCCC2", "test": "binding, competition with immobilised ligand", "setting": "1 µM", "remaining binding [%]": 100}
{"Compound": "C[C@@H](c1ccc(-n2cnc3c(N)ncnc32)cc1)N1CCc2nn(C)c(Cc3ccccc3)c2C1=O", "test": "binding, competition with immobilised ligand", "setting": "0.1 µM", "remaining binding [%]": 90}
{"Compound": "CN(C)c1nccc(-c2cnn3ncccc23)n1", "test": "binding", "setting": "1 µM", "remaining binding [%]": 88}
{"Compound": "O=C1NC(c2ccccn2)Sc2ccccc21 (centres unmarked)", "test": "cell-free assay, competition with immobilised ligand", "setting": "1 µM", "remaining binding [%]": 80}
{"Compound": "C[C@H]1CCN(c2nccc(-c3cnn4ncccc34)n2)C1", "test": "binding", "setting": "1 µM", "remaining binding [%]": 100}
{"Compound": "O=C(c1ccc(Nc2ncc(Cl)c(-c3ccc(Cl)s3)n2)cc1)N1CCC(N2CCCC2)CC1", "test": "binding, competition with immobilised ligand", "setting": "1 µM", "remaining binding [%]": 88}
{"Compound": "C[C@@H](c1cccc(C#N)c1)n1cc(Cl)cc(C(N)=O)c1=N", "test": "cell-free assay, competition with immobilised ligand", "setting": "1 µM", "remaining binding [%]": 85}
{"Compound": "O=C(c1ccc(Nc2nccc(-c3cc4ccccc4s3)n2)cc1)N1CCC(N2CCCC2)CC1", "test": "binding, competition with immobilised ligand", "setting": "1 µM", "remaining binding [%]": 100}
{"Compound": "O=C(O)c1cc(-c2ccc(C3CCNCC3)cc2)c2ccc(-c3ccc(C(F)(F)F)cc3)cc2c1", "test": "cell-free assay, competition with immobilised ligand", "setting": "1 µM", "remaining binding [%]": 100}
{"Compound": "COc1cnc(Nc2cccc(S(N)(=O)=O)c2)nc1N1CCN(c2ccccc2)CC1", "test": "binding, competition with immobilised ligand", "setting": "1 µM", "remaining binding [%]": 100}
{"Compound": "COc1ccc2c(c1)O[C@@H](c1ccc(OC)c(OC)c1)C[C@H]2NC(=O)C1(c2ccc3c(c2)OC(F)(F)O3)CC1", "test": "cell-free assay, competition with immobilised ligand", "setting": "1 µM", "remaining binding [%]": 90}
{"Compound": "COc1cnc(Nc2cccc(S(N)(=O)=O)c2)nc1N1CCN(c2ccccc2)C(=O)C1", "test": "binding, competition with immobilised ligand", "setting": "1 µM", "remaining binding [%]": 100}
{"Compound": "CN(C)c1ncc(F)c(-c2cnn3ncccc23)n1", "test": "binding", "setting": "1 µM", "remaining binding [%]": 76}
{"Compound": "CNC(=O)Nc1ccc2c(c1)CC[C@@]21OC(=O)N(CC(=O)N(Cc2ccc(F)cc2)[C@@H](C)C(F)(F)F)C1=O", "test": "cell-free assay, competition with immobilised ligand", "setting": "1 µM", "remaining binding [%]": 80}
